Data reported in ChEMBL document CHEMBL1149086, “Antimalarial and antitumor evaluation of novel C-10 non-acetal dimers of 10beta-(2-hydroxyethyl)deoxoartemisinin” (J Med Chem, 2004).

Key:
LOX IMVI = experiment: Concentration required to achieve total growth inhibition against melanoma LOX IMVI cell line; format: functional; settings: Homo sapiens
MCF7 [1] = experiment: Concentration required to achieve total growth inhibition against breast MCF-7 cancer cell line; format: functional; settings: Homo sapiens
MCF7 [2] = experiment: Concentration of the drug required to achieve 50% cytotoxicity against breast MCF-7 cancer cell line; format: cell-based; settings: human
Malme-3M [3] = experiment: inhibition against melanoma MALME-3M cell line; format: functional; settings: Homo sapiens
Malme-3M [4] = experiment: Concentration of the drug required to achieve 50% cytotoxicity against melanoma MALME-3M cell line; format: cell-based; settings: human
MOLT-4 [5] = experiment: Concentration required to achieve total growth inhibition against leukemia MOLT-4 cell line; format: functional; settings: Homo sapiens
Malme-3M [6] = experiment: Concentration required to achieve total growth inhibition against melanoma MALME-3M cell line; format: functional; settings: Homo sapiens
MOLT-4 [7] = experiment: Concentration of the drug required to achieve 50% cytotoxicity against leukemia MOLT-4 cell line; format: functional; settings: Homo sapiens, read-out: LC50 (the source's name)
NCI/ADR-RES [8] = experiment: inhibition against breast NCI/ ADR-RES cancer cell line; format: functional; settings: Homo sapiens
NCI/ADR-RES [9] = experiment: Concentration of the drug required to achieve 50% cytotoxicity against breast NCI/ ADR-RES cancer cell line; format: cell-based; settings: human
NCI/ADR-RES [10] = experiment: Concentration required to achieve total growth inhibition against breast NCI/ ADR-RES cancer cell line; format: functional; settings: Homo sapiens
PC-3 [11] = experiment: Concentration of the drug required to achieve 50% cytotoxicity against prostate PC-3 cell line; format: cell-based; settings: human
PC-3 [12] = experiment: inhibition against prostate PC-3 cell line; format: functional; settings: Homo sapiens
Plasmodium falciparum = experiment: In vitro antimalarial activity against Plasmodium falciparum HB3 by [3H]hypoxanthine uptake; format: functional, organism-based
PC-3 [13] = experiment: Concentration required to achieve total growth inhibition against prostate PC-3 cell line; format: functional; settings: Homo sapiens
RPMI-8226 [14] = experiment: Concentration of the drug required to achieve 50% cytotoxicity against leukemia RPMI-8226 cell line; format: functional; settings: Homo sapiens, read-out: LC50 (the source's name)
RPMI-8226 [15] = experiment: Concentration required to achieve total growth inhibition against leukemia RPMI-8226 cell line; format: functional; settings: Homo sapiens
SW-620 [16] = experiment: inhibition against colon SW-620 cancer cell line; format: functional; settings: Homo sapiens
SW-620 [17] = experiment: Concentration of the drug required to achieve 50% cytotoxicity against colon SW-620 cancer cell line; format: cell-based; settings: human
SR [18] = experiment: inhibition against leukemia SR cell line; format: functional; settings: Homo sapiens
SR [19] = experiment: Concentration of the drug required to achieve 50% cytotoxicity against leukemia SR cell line; format: functional; settings: Homo sapiens, read-out: LC50 (the source's name)
SR [20] = experiment: Concentration required to achieve total growth inhibition against leukemia SR cell line; format: functional; settings: Homo sapiens
SW-620 [21] = experiment: Concentration required to achieve total growth inhibition against colon SW-620 cancer cell line; format: functional; settings: Homo sapiens
SK-MEL-5 [22] = experiment: inhibition against melanoma SK-MEL-5 cell line; format: functional; settings: Homo sapiens
SK-MEL-5 [23] = experiment: Concentration required to achieve total growth inhibition against melanoma SK-MEL-5 cell line; format: functional; settings: Homo sapiens
[24] = Concentration of the drug required to achieve 50% cytotoxicity against leukemia CCRF-CEM cell line; format: functional; settings: Homo sapiens, read-out: LC50 (the source's name)
T47D [25] = experiment: inhibition against breast T-47D cancer cell line; format: functional; settings: Homo sapiens
T47D [26] = experiment: Concentration of the drug required to achieve 50% cytotoxicity against breast T-47D cancer cell line; format: cell-based; settings: human
T47D [27] = experiment: Concentration required to achieve total growth inhibition against breast T-47D cancer cell line; format: functional; settings: Homo sapiens
UACC-62 [28] = experiment: inhibition against melanoma UACC-62 cell line; format: functional; settings: Homo sapiens
UACC-62 [29] = experiment: Concentration of the drug required to achieve 50% cytotoxicity against melanoma UACC-62 cell line; format: cell-based; settings: human
UACC-62 [30] = experiment: Concentration required to achieve total growth inhibition against melanoma UACC-62 cell line; format: functional; settings: Homo sapiens
HL-60 = experiment: Inhibitory concentration against HL60 cells; format: functional, cell-based; settings: Homo sapiens
How it was run: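 HL60 (2.5 × 10⁴/well) or Jurkat (1 × 10⁵/well) in RPMI-1640 with 10% FBS and 1% L-glutamine, 5% CO2, 37 °C. Exposed to 10⁻¹⁰–10⁻⁴ M for 72 h, final DMSO below 0.5% v/v. [3H]-thymidine (0.5 μCi) added for the final 24 h. Incorporation counted by β-scintillation.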

SK-MEL-5 [31] = experiment: Concentration of the drug required to achieve 50% cytotoxicity against melanoma SK-MEL-5 cell line; format: cell-based; settings: human
RPMI-8226 [32] = experiment: inhibition against leukemia RPMI-8226 cell line; format: functional; settings: Homo sapiens
K562 = experiment: inhibition against leukemia K-562 cell line; format: functional; settings: Homo sapiens
MCF7 [33] = experiment: inhibition against breast MCF-7 cancer cell line; format: functional; settings: Homo sapiens

C[C@H]1[C@@H](CCOP(=O)(OCC[C@H]2O[C@@H]3OC4(C)CC[C@H]5[C@H](C)CC[C@@H]([C@H]2C)[C@@]35OO4)Oc2ccccc2)O[C@@H]2OC3(C)CC[C@H]4[C@H](C)CC[C@@H]1[C@@]24OO3 (single isomer, unassigned)
TGI (LOX IMVI): 15.6 µM
TGI (MCF7 [1]): > 100 µM
LC50 (MCF7 [2]): > 100 µM
GI50 (Malme-3M [3]): 0.194 µM
LC50 (Malme-3M [4]): > 100 µM
TGI (MOLT-4 [5]): 11.9 µM
TGI (Malme-3M [6]): 30.8 µM
CC50 (MOLT-4 [7]): > 100 µM
GI50 (NCI/ADR-RES [8]): 0.5 µM
LC50 (NCI/ADR-RES [9]): > 100 µM
TGI (NCI/ADR-RES [10]): 45.2 µM
LC50 (PC-3 [11]): > 100 µM
GI50 (PC-3 [12]): < 0.01 µM
IC50 (Plasmodium falciparum): 0.00018 µM
TGI (PC-3 [13]): 65.5 µM
CC50 (RPMI-8226 [14]): > 100 µM
TGI (RPMI-8226 [15]): 0.01 µM
GI50 (SW-620 [16]): < 0.01 µM
LC50 (SW-620 [17]): > 100 µM
GI50 (SR [18]): < 0.01 µM
CC50 (SR [19]): > 100 µM
TGI (SR [20]): 0.263 µM
TGI (SW-620 [21]): 100 µM
GI50 (SK-MEL-5 [22]): 0.013 µM
TGI (SK-MEL-5 [23]): 2.25 µM
CC50 [24]: > 100 µM
GI50 (T47D [25]): 0.0256 µM
LC50 (T47D [26]): > 100 µM
TGI (T47D [27]): < 10 µM
GI50 (UACC-62 [28]): 0.0753 µM
LC50 (UACC-62 [29]): > 100 µM
TGI (UACC-62 [30]): 21.8 µM
IC50 (HL-60): 0.241 µM
LC50 (SK-MEL-5 [31]): > 100 µM
GI50 (RPMI-8226 [32]): < 0.01 µM
GI50 (K562): < 0.01 µM
GI50 (MCF7 [33]): 0.106 µM
